# Laboratory results as given in ChEMBL document CHEMBL1800053, “Concise synthesis and antiangiogenic activity of artemisinin-glycolipid hybrids on chorioallantoic membranes” (Bioorg Med Chem Lett, 2010).
# Legend:
# [1] = Embryotoxicity in fertilized chicken embryo at 2.5 nmol/egg; format: toxicity, Gallus gallus
# Gallus gallus = species: Gallus gallus; assay: Antiangiogenesis activity against fertilized chicken egg chorioallantoic membrane assessed as inhibition of neovascularization at 2.5 nmol/egg by CAM vessel development assay relative to control; format: functional, tissue-based
# Procedure, shortened: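 Fertilized chicken eggs incubated at 37 °C, 80–90% relative humidity. Day 3: window opened after removing 2 ml albumin. Day 5: sample loaded on a quarter-size coverslip placed on the CAM of each embryo, 2.5 nmol/egg. Scored as positive eggs out of 10 tested, graded inhibition effect, and % inhibition of vessel development relative to control.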
SMILES,Activity [1],inhibition (Gallus gallus) [%]
C[C@H]1[C@@H](CC(=O)O[C@@H]2C[C@@H](O)[C@H](C)O[C@H]2O[C@H](C)CCCCCO)O[C@@H]2O[C@@]3(C)CC[C@H]4[C@H](C)CC[C@@H]1[C@@]24OO3,Non-toxic,50
C=CCCCC[C@@H](C)O[C@@H]1O[C@@H](C)[C@H](O)C[C@H]1OC(=O)C[C@H]1O[C@@H]2O[C@@]3(C)CC[C@H]4[C@H](C)CC[C@@H]([C@H]1C)[C@@]24OO3,50%,50
C[C@H]1[C@@H](CCOC(=O)CCCC[C@H](C)O[C@@H]2O[C@@H](C)[C@H](O)C[C@H]2O)O[C@@H]2O[C@@]3(C)CC[C@H]4[C@H](C)CC[C@@H]1[C@@]24OO3,Toxic,60
C[C@H]1[C@@H](CC(=O)OCCCCC[C@@H](C)O[C@@H]2O[C@@H](C)[C@H](O)C[C@H]2O)O[C@@H]2O[C@@]3(C)CC[C@H]4[C@H](C)CC[C@@H]1[C@@]24OO3,Non-toxic,100
C[C@H]1[C@@H](CCOC(=O)CCCC[C@H](C)O[C@@H]2O[C@@H](C)[C@H](OC(=O)c3ccccc3)C[C@H]2OC(=O)c2ccccc2)O[C@@H]2O[C@@]3(C)CC[C@H]4[C@H](C)CC[C@@H]1[C@@]24OO3,Toxic,60
C[C@H]1[C@@H](CC(=O)OCCCCC[C@@H](C)O[C@@H]2O[C@@H](C)[C@H](OCc3ccccc3)C[C@H]2OCc2ccccc2)O[C@@H]2O[C@@]3(C)CC[C@H]4[C@H](C)CC[C@@H]1[C@@]24OO3,Toxic,50
C[C@H]1[C@@H](OC(=O)CCCC[C@H](C)O[C@@H]2O[C@@H](C)[C@H](O)C[C@H]2O)O[C@@H]2O[C@@]3(C)CC[C@H]4[C@H](C)CC[C@@H]1[C@@]24OO3,Toxic,50
C=CCCCC[C@@H](C)O[C@@H]1O[C@@H](C)[C@H](OC(=O)C[C@H]2O[C@@H]3O[C@@]4(C)CC[C@H]5[C@H](C)CC[C@@H]([C@H]2C)[C@@]35OO4)C[C@H]1O,Toxic,70
C[C@H]1[C@@H](CCCOC(=O)CCCC[C@H](C)O[C@@H]2O[C@@H](C)[C@H](OC(=O)c3ccccc3)C[C@H]2OC(=O)c2ccccc2)O[C@@H]2O[C@@]3(C)CC[C@H]4[C@H](C)CC[C@@H]1[C@@]24OO3,Non-toxic,80
C[C@@H]1CC[C@H]2[C@@H](C)C(=O)O[C@@H]3O[C@@]4(C)CC[C@@H]1[C@]32OO4 [ARTEMISININ],Non-toxic,30
O=C1CC[C@H](N2C(=O)c3ccccc3C2=O)C(=O)N1,Toxic,40
C[C@H](CCCCC(=O)O)O[C@@H]1O[C@@H](C)[C@H](O)C[C@H]1O [DAUMONE],Non-toxic,70
CO[C@@H]1[C@H](OC(=O)/C=C/C=C/C=C/C=C/C(=O)O)CC[C@]2(CO2)[C@H]1[C@@]1(C)O[C@@H]1CC=C(C)C [FUMAGILLIN],Toxic,40
C[C@H]1[C@@H](CCCOC(=O)CCCC[C@H](C)O[C@@H]2O[C@@H](C)[C@H](O)C[C@H]2O)O[C@@H]2O[C@@]3(C)CC[C@H]4[C@H](C)CC[C@@H]1[C@@]24OO3,Toxic,60
C[C@H]1[C@@H](OC(=O)CCCC[C@H](C)O[C@@H]2O[C@@H](C)[C@H](OC(=O)c3ccccc3)C[C@H]2OC(=O)c2ccccc2)O[C@@H]2O[C@@]3(C)CC[C@H]4[C@H](C)CC[C@@H]1[C@@]24OO3,Toxic,10
